Experimental data published in ChEMBL document CHEMBL2331220, “Benzimidazole clubbed with triazolo-thiadiazoles and triazolo-thiadiazines: new anticancer agents” (2013).

Legend:
Assay type in all cases: functional
LOX IMVI = test: Cytotoxicity against human LOXIMVI cells after 48 hrs by SRB assay
Outline: (§1)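 NCI 60-line five-dose screen. Cells were preincubated 24 h at 37 °C under 5% CO2 and 100% humidity, and time-zero plates were TCA-fixed when compound was added. Five 10-fold concentrations (0.01–100) were tested for 48 h. Cells were fixed with cold TCA (final 10%, 60 min, 4 °C), stained with 0.4% SRB for 10 min, and read at 515 nm. GI50, TGI and LC50 came from growth-percentage formulas, with out-of-range values given as > or <.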

HOP-62 = test: Cytotoxicity against human HOP62 cells after 48 hrs by SRB assay; details: HOP-62, 48 h; outline: as §1
CAKI-1 = test: Cytotoxicity against human Caki1 cells after 48 hrs by SRB assay; details: CAKI-1, 48 h; outline: as §1
MDA-MB-231 = test: Cytotoxicity against human MDA-MB-231 cells after 48 hrs by SRB assay; details: MDA-MB-231, 48 h; outline: as §1
SNB-75 = test: Cytotoxicity against human SNB75 cells after 48 hrs by SRB assay; details: SNB-75, 48 h
Outline: (§2)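 NCI 60-line five-dose screen: cells plated, held 24 h at 37 °C, 5% CO₂ before treatment, with a TCA-fixed time-zero plate. Five final concentrations (0.01–100 µM, 10-fold dilutions) for 48 h. Cells fixed with cold TCA (10% final) and stained with 0.4% SRB in 1% acetic acid. Dye dissolved in 10 mM Tris and read at 515 nm. GI₅₀, TGI and LC₅₀ taken from percent-growth curves.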

HCT-116 = test: Cytotoxicity against human HCT116 cells after 48 hrs by SRB assay; details: HCT-116, 48 h; outline: as §1
HCC 2998 = test: Cytotoxicity against human HCC2998 cells after 48 hrs by SRB assay; details: HCC 2998, 48 h; outline: as §1
UO-31 = test: Cytotoxicity against human UO31 cells after 48 hrs by SRB assay; details: UO-31, 48 h; outline: as §2
RXF 393 = test: Cytotoxicity against human RXF393 cells after 48 hrs by SRB assay; details: RXF 393, 48 h; outline: as §1
MDA-MB-435 = test: Cytotoxicity against human MDA-MB-435 cells after 48 hrs by SRB assay; details: MDA-MB-435, 48 h; outline: as §1
HCT-15 = test: Cytotoxicity against human HCT15 cells after 48 hrs by SRB assay; details: HCT-15, 48 h; outline: as §1
Hs-578T = test: Cytotoxicity against human Hs578T cells after 48 hrs by SRB assay
Outline: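 NCI five-dose screen: cells preincubated 24 h at 37 °C, 5% CO₂, with time-zero plates TCA-fixed. Five 10-fold dilutions (0.01–100) were added and cells incubated for 48 h, then fixed in 10% TCA for 60 min at 4 °C. Staining used 0.4% SRB in 1% acetic acid, solubilised in 10 mM Tris, with A515 read. GI₅₀, TGI and LC₅₀ were derived from Tz, control and test absorbances.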

OVCAR-8 = test: Cytotoxicity against human OVCAR8 cells after 48 hrs by SRB assay; details: OVCAR-8, 48 h; outline: as §1
RPMI-8226 = test: Cytotoxicity against human RPMI8226 cells after 48 hrs by SRB assay; details: RPMI-8226, 48 h; outline: as §1
A498 = test: Cytotoxicity against human A498 cells after 48 hrs by SRB assay; details: A498, 48 h; outline: as §1
SN12C = test: Cytotoxicity against human SN12C cells after 48 hrs by SRB assay; outline: as §2
TK-10 = test: Cytotoxicity against human TK10 cells after 48 hrs by SRB assay; details: TK-10, 48 h; outline: as §2
NCI/ADR-RES = test: Cytotoxicity against human NCI/ADR-RES cells after 48 hrs by SRB assay; outline: as §1
[1] = read-out: LC50 (the source's name)
[2] = read-out: pLC50 (the source's name) (converted)

O=C(CCc1nnc2sc(-c3ccc(Cl)cc3Cl)nn12)c1nc2ccccc2[nH]1
GI50 (LOX IMVI; read-out: GI50): 363 nM | TGI (LOX IMVI; read-out: TGI): 1590 nM | GI50 (LOX IMVI; read-out: pGI50 (converted)): 363 nM | TGI (LOX IMVI; read-out: pTGI (converted)): 1580 nM | GI50 (HOP-62; read-out: GI50): 576 nM | CC50 (HOP-62; [1]): 6160 nM | TGI (HOP-62; read-out: TGI): 2120 nM | GI50 (HOP-62; read-out: pGI50 (converted)): 575 nM | CC50 (HOP-62; [2]): 6170 nM | TGI (HOP-62; read-out: pTGI (converted)): 2140 nM | GI50 (CAKI-1; read-out: GI50): 1450 nM | TGI (CAKI-1; read-out: TGI): 3440 nM | GI50 (CAKI-1; read-out: pGI50 (converted)): 1450 nM | TGI (CAKI-1; read-out: pTGI (converted)): 3470 nM | GI50 (MDA-MB-231; read-out: GI50): 1000 nM | LC50 (MDA-MB-231; read-out: LC50): 5870 nM | TGI (MDA-MB-231; read-out: TGI): 2420 nM | GI50 (MDA-MB-231; read-out: pGI50 (converted)): 1000 nM | LC50 (MDA-MB-231; read-out: pLC50 (converted)): 5890 nM | TGI (MDA-MB-231; read-out: pTGI (converted)): 2400 nM | GI50 (SNB-75; read-out: GI50): 1960 nM | CC50 (SNB-75; [1]): 17100 nM | TGI (SNB-75; read-out: TGI): 4650 nM | GI50 (SNB-75; read-out: pGI50 (converted)): 1950 nM | CC50 (SNB-75; [2]): 17000 nM | TGI (SNB-75; read-out: pTGI (converted)): 4680 nM | GI50 (HCT-116; read-out: GI50): 320 nM | CC50 (HCT-116; [1]): 5060 nM | TGI (HCT-116; read-out: TGI): 1240 nM | GI50 (HCT-116; read-out: pGI50 (converted)): 316 nM | CC50 (HCT-116; [2]): 5010 nM | TGI (HCT-116; read-out: pTGI (converted)): 1230 nM | GI50 (HCC 2998; read-out: GI50): 1630 nM | CC50 (HCC 2998; [1]): 6290 nM | TGI (HCC 2998; read-out: TGI): 3200 nM | GI50 (HCC 2998; read-out: pGI50 (converted)): 1620 nM | CC50 (HCC 2998; [2]): 6310 nM | TGI (HCC 2998; read-out: pTGI (converted)): 3160 nM | GI50 (UO-31; read-out: GI50): 576 nM | LC50 (UO-31; read-out: LC50): 4630 nM | TGI (UO-31; read-out: TGI): 2020 nM | GI50 (UO-31; read-out: pGI50 (converted)): 575 nM | LC50 (UO-31; read-out: pLC50 (converted)): 4680 nM | TGI (UO-31; read-out: pTGI (converted)): 2040 nM | GI50 (RXF 393; read-out: GI50): 674 nM | CC50 (RXF 393; [1]): 4550 nM | TGI (RXF 393; read-out: TGI): 1990 nM | GI50 (RXF 393; read-out: pGI50 (converted)): 676 nM | CC50 (RXF 393; [2]): 4570 nM | TGI (RXF 393; read-out: pTGI (converted)): 2000 nM | GI50 (MDA-MB-435; read-out: GI50): 265 nM | TGI (MDA-MB-435; read-out: TGI): 842 nM | GI50 (MDA-MB-435; read-out: pGI50 (converted)): 263 nM | TGI (MDA-MB-435; read-out: pTGI (converted)): 851 nM | GI50 (HCT-15; read-out: GI50): 489 nM | TGI (HCT-15; read-out: TGI): 2210 nM | GI50 (HCT-15; read-out: pGI50 (converted)): 490 nM | TGI (HCT-15; read-out: pTGI (converted)): 2240 nM | GI50 (Hs-578T; read-out: GI50): 478 nM | CC50 (Hs-578T; [1]): > 100000 nM | GI50 (Hs-578T; read-out: pGI50 (converted)): 479 nM | CC50 (Hs-578T; [2]): > 100000 nM | GI50 (OVCAR-8; read-out: GI50): 2580 nM | LC50 (lethal concentration 50%) (OVCAR-8; read-out: LC50): > 100000 nM | TGI (OVCAR-8; read-out: TGI): > 100000 nM | GI50 (OVCAR-8; read-out: pGI50 (converted)): 2570 nM | LC50 (lethal concentration 50%) (OVCAR-8; read-out: pLC50 (converted)): > 100000 nM | TGI (OVCAR-8; read-out: pTGI): > 100000 nM | GI50 (RPMI-8226; read-out: GI50): 352 nM | CC50 (RPMI-8226; [1]): > 100000 nM | TGI (RPMI-8226; read-out: TGI): 1760 nM | GI50 (RPMI-8226; read-out: pGI50 (converted)): 355 nM | CC50 (RPMI-8226; [2]): > 100000 nM | TGI (RPMI-8226; read-out: pTGI (converted)): 1780 nM | GI50 (A498; read-out: GI50): 1100 nM | LC50 (concentration giving 50% net cell kill) (A498; read-out: LC50): 4890 nM | TGI (A498; read-out: TGI): 2320 nM | GI50 (A498; read-out: pGI50 (converted)): 1100 nM | LC50 (concentration giving 50% net cell kill) (A498; read-out: pLC50 (converted)): 4900 nM | TGI (A498; read-out: pTGI (converted)): 2340 nM | GI50 (SN12C; read-out: GI50): 1230 nM | TGI (SN12C; read-out: TGI): 3100 nM | GI50 (SN12C; read-out: pGI50 (converted)): 1230 nM | TGI (SN12C; read-out: pTGI (converted)): 3090 nM | GI50 (TK-10; read-out: GI50): 2010 nM | LC50 (TK-10; read-out: LC50): 6300 nM | TGI (TK-10; read-out: TGI): 3550 nM | GI50 (TK-10; read-out: pGI50 (converted)): 2000 nM | LC50 (TK-10; read-out: pLC50 (converted)): 6310 nM | TGI (TK-10; read-out: pTGI (converted)): 3550 nM | GI50 (NCI/ADR-RES; read-out: GI50): 1560 nM | LC50 (NCI/ADR-RES; read-out: LC50): > 100000 nM | TGI (NCI/ADR-RES; read-out: TGI): 5800 nM | GI50 (NCI/ADR-RES; read-out: pGI50 (converted)): 1550 nM | LC50 (NCI/ADR-RES; read-out: pLC50 (converted)): > 100000 nM | TGI (NCI/ADR-RES; read-out: pTGI (converted)): 5750 nM
